Bounds are passed on as bounds.

Test [1] relates to Rattus norvegicus. Nature of the test: Effect (10 mg/kg, iv) on coronary reperfusion-induced arrhythmias was assessed in anesthetized rats.(Intervals of ventricular tachycardia (VT)+ventricular fibrillation (VF) within 600 s. It is filed as functional, Cardiac ventricle.
For test [2], the species on record is Rattus norvegicus. The experiment in a line: Inhibitory effect on production of active oxygen species by rat peritoneal exudate macrophages. Also noted: concentration or dose not given beside the values. It is filed as functional. The procedure, abridged:
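Peritoneal exudate macrophages harvested 3 days after ip liquid paraffin (male Wistar rats), >90% viable. Assay: 125 mM sodium phosphate pH 6.5, 0.08 mM EDTA, 1.2 U LDH, 0.32 mM NADH, (2–3) × 10^6 cells, compound in DMF, 1 × 10^-4 M. Started with NADH.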

The species named for test [3] is Rattus norvegicus. The experiment in a line: Inhibition of lipid peroxidation in rat liver microsomes. It is filed as functional. Also noted: concentration or dose not given beside the values. The note with it: dose or concentration not given here. Put shortly:
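Wistar rat liver microsomes (2.0 mg protein) in 83.5 mM KCl, 37.2 mM Tris-HCl pH 7.4 with 1 mM ADP, 10 µM FeCl3, 0.02 mM NADPH; compound added in DMF, tested at 10^-5 M. 37 °C, 20 min. Malondialdehyde measured by thiobarbituric acid method, A532; % inhibition, mean ± SD, n = 3–6.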
In general terms: Liver microsomes are vesicles of endoplasmic reticulum, rich in cytochrome P450 enzymes.

Test [4] relates to Rattus norvegicus. The experiment in a line: Effect (30 mg/kg, iv) on coronary reperfusion-induced arrhythmias was assessed in anesthetized rats.(Intervals of ventricular tachycardia (VT)+ventricular fibrillation (VF) within 600 s. It counts as functional, Cardiac ventricle.
For test [5], the species on record is Cavia porcellus. The experiment in a line: Inhibitory activity on atrial rate in isolated Guinea pig right atrea at 0.03 mg/mL concentration. It counts as functional, Cardiac atrium. Put shortly:
(§1)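 Right atria from male Hartley guinea pigs (450–550 g), loaded at 0.5 g, in Tyrode's solution at 37 °C gassed with 95% O2/5% CO2. Equilibrated at least 30 min until rate stable within 5 beats/min; spontaneous rate and contractile force recorded on polygraph after compound addition.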

The species named for test [6] is Cavia porcellus. Nature of the test: Inhibitory activity on atrial rate in isolated Guinea pig right atrea at 0.1 mg/mL concentration. It is filed as functional, Cardiac atrium. The procedure, abridged: as §1
The species entered for test [7] is Cavia porcellus. Nature of the test: Inhibitory activity on atrial rate in isolated Guinea pig right atrea at 0.3 mg/mL concentration. It counts as functional, Cardiac atrium. The procedure, abridged:
as §1

Test [8] is filed under the species Cavia porcellus. Nature of the test: Inhibitory activity on atrial contractility in isolated Guinea pig right atrea at 0.03 mg/mL concentration. It is filed as functional, Cardiac atrium. The procedure, abridged:
as §1

The species named for test [9] is Cavia porcellus. Nature of the test: Inhibitory activity on atrial contractility in isolated Guinea pig right atrea at 0.1 mg/mL concentration. It is filed as functional, Cardiac atrium. The procedure, abridged: as §1
The species entered for test [10] is Cavia porcellus. The experiment in a line: Inhibitory activity on atrial contractility in isolated Guinea pig right atrea at 0.3 mg/mL concentration. It is filed as functional, Cardiac atrium. Put shortly: as §1
For test [11], the system named is Rattus norvegicus. Nature of the test: Effect (10 mg/kg, po) on coronary reperfusion-induced arrhythmias was assessed in anesthetized rats.(Intervals of ventricular tachycardia (VT)+ventricular fibrillation (VF) within 600 s. It is filed as functional, Cardiac ventricle. Put shortly:
(§2)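 Male Wistar rats (350–450 g) dosed orally 1 h before occlusion, then anesthetized with pentobarbital (60 mg/kg ip) and ventilated. LAD ligated 5 min, reperfused 10 min; VT plus VF durations summed within 600 s. Mean ± SE, n = 5–10; line 2 value is the minimum effective dose.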

Test [12] concerns Rattus norvegicus. Nature of the test: Effect (100 mg/kg, po) on coronary reperfusion-induced arrhythmias was assessed in anesthetized rats.(Intervals of ventricular tachycardia (VT)+ventricular fibrillation (VF) within 600 s. It is filed as functional, Cardiac ventricle. Put shortly:
as §2

Test [13] has as its system Rattus norvegicus. The experiment in a line: Effect (0.1 mg/kg, iv) on coronary reperfusion-induced arrhythmias was assessed in anesthetized rats.(Intervals of ventricular tachycardia (VT)+ventricular fibrillation (VF) within 600 s. It counts as functional, Cardiac ventricle.
The species named for test [14] is Rattus norvegicus. The experiment in a line: Minimum effective dose of the compound. It is filed as functional. To be noted: read-out: MED.
The test system of test [15] is Rattus norvegicus. The experiment in a line: Change in heart rate was measured at 0.1 mg/kg dose(iv) in anesthetized rats. It is filed as functional. The procedure, abridged:
(§3)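 Anesthetized male Wistar rats (pentobarbital 60 mg/kg ip); compound in saline/1% olive oil/1% Tween 80 given by femoral vein. Lead II ECG recorded and heart rate read by beat-to-beat tachograph for 10 min after dosing; change in beats/min, mean ± SE, n = 3–4.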

Test [16] relates to Rattus norvegicus. The experiment in a line: Change in heart rate was measured at 0.3 mg/kg dose(iv) in anesthetized rats. It is filed as functional. Put shortly:
as §3

In test [17] the test system is Rattus norvegicus. Nature of the test: Change in arterial blood pressure was measured at 0.1 mg/kg dose(iv) in anesthetized rats. It is filed as functional, Artery. Put shortly: (§4)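 Male Wistar rats, pentobarbital 60 mg/kg ip, supine. Compound suspended in saline with 1% olive oil and 1% Tween 80, injected via femoral vein. Femoral arterial pressure monitored 10 min after injection; change in mmHg, mean ± SE, n = 3–4.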

Test [18] has as its system Rattus norvegicus. Nature of the test: Change in arterial blood pressure was measured at 0.3 mg/kg dose(iv) in anesthetized rats. It counts as functional, Artery. Put shortly: as §4
For test [19], the system named is Rattus norvegicus. Nature of the test: Antiarrhythmic activity against anesthetized rats after intravenous administration. It is filed as functional, Heart.
The test system of test [20] is Rattus norvegicus. Nature of the test: Antiarrhythmic activity against anesthetized rats after peroral administration. It is filed as functional, Heart. Put shortly:
as §2

For test [21], the system named is Rattus norvegicus. The experiment in a line: inhibitory activity was tested against anesthetized rats at 10 mg/kg. It is filed as functional.
Test [22] has as its system Rattus norvegicus. The experiment in a line: inhibitory activity was tested against anesthetized rats at 100 mg/kg. It is filed as functional.
For test [23], the species on record is Cavia porcellus. Nature of the test: Inhibitory activity against atrial contractility in isolated Guinea pig right atrea at 0.03 mg/mL concentration. It counts as functional, Cardiac atrium. Put shortly:
as §1

For test [24], the species on record is Cavia porcellus. Nature of the test: Inhibitory activity against atrial contractility in isolated Guinea pig right atrea at 0.1 mg/mL concentration. It is filed as functional, Cardiac atrium. The procedure, abridged:
as §1

The species entered for test [25] is Cavia porcellus. The experiment in a line: Inhibitory activity against atrial contractility in isolated Guinea pig right atrea at 0.3 mg/mL concentration. It is filed as functional, Cardiac atrium. Put shortly:
as §1

Test [26] is filed under the species Cavia porcellus. Nature of the test: Inhibitory activity against atrial rate in isolated Guinea pig right atrea at 0.03 mg/mL concentration. It is filed as functional, Cardiac atrium. Put shortly:
as §1

The species entered for test [27] is Cavia porcellus. Nature of the test: Inhibitory activity against atrial rate in isolated Guinea pig right atrea at 0.1 mg/mL concentration. It is filed as functional, Cardiac atrium. The procedure, abridged: as §1
The species entered for test [28] is Cavia porcellus. Nature of the test: Inhibitory activity against atrial rate in isolated Guinea pig right atrea at 0.3 mg/mL concentration. It counts as functional, Cardiac atrium. Put shortly: as §1
Test [29] deals with Rattus norvegicus. Nature of the test: Effect (100 mg/kg, po) on coronary reperfusion-induced arrhythmias was assessed in anesthetized rats.(Intervals of ventricular tachycardia (VT)+ventricular fibrillation (VF) within 600 s. It is filed as functional, Cardiac ventricle. The procedure, abridged:
as §2

The test system of test [30] is Rattus norvegicus. Nature of the test: Effect (1 mg/kg, iv) on coronary reperfusion-induced arrhythmias was assessed in anesthetized rats.(Intervals of ventricular tachycardia (VT)+ventricular fibrillation (VF) within 600 s. It counts as functional, Cardiac ventricle.
Test [31] has as its system Rattus norvegicus. Nature of the test: Effect (30 mg/kg, po) on coronary reperfusion-induced arrhythmias was assessed in anesthetized rats.(Intervals of ventricular tachycardia (VT)+ventricular fibrillation (VF) within 600 s. It counts as functional, Cardiac ventricle. Put shortly: as §2
Test [32] concerns Rattus norvegicus. Nature of the test: Change in heart rate was measured at 10 mg/kg dose(iv) in anesthetized rats. It is filed as functional. Put shortly: as §3
Test [33] deals with Rattus norvegicus. Nature of the test: Change in heart rate was measured at 30 mg/kg dose(iv) in anesthetized rats. It is filed as functional. Put shortly: as §3
For test [34], the system named is Rattus norvegicus. The experiment in a line: Change in arterial blood pressure was measured at 10 mg/kg dose(iv) in anesthetized rats. It counts as functional, Artery. The procedure, abridged:
as §4

For test [35], the system named is Rattus norvegicus. The experiment in a line: Change in arterial blood pressure was measured at 30 mg/kg dose(iv) in anesthetized rats. It counts as functional, Artery. The procedure, abridged: as §4

On to `CCCCCCCCCCCCCCOC1=C(O)C(=O)OC1C(O)CO` (stereo not drawn), for which, in the test with Rattus norvegicus [1], the Arrhythmias times is reported as 352. Further, in the test filed under Rattus norvegicus [2], the Inhibition was 40.7%. Also, the inhibition in the test listed under Rattus norvegicus [3] was 78%.
The compound `CCCCCCCCCCCCCCCCCCOC(=O)COC1=C(O)C(=O)OC1C(O)CO` (stereo not drawn) had an Arrhythmias times in the test with Rattus norvegicus [4] of 413. For the same compound, in the test listed under Rattus norvegicus [3], the inhibition was 30%.
Take `CCCCCCCCCCCCCCCCCCOC1=C(O)[C@@H](C(O)CO)OC1=O` (stereo partly drawn): the Inhibition in the test filed under Cavia porcellus [5] is reported as -1.8%; in the test filed under Cavia porcellus [6], -6%; in the test filed under Cavia porcellus [7] it was -13.6%; in the test listed under Cavia porcellus [8], -10.7%; in the test filed under Cavia porcellus [9], -16.7%; in the test filed under Cavia porcellus [10], -39.9%. In the test filed under Rattus norvegicus [2], the Inhibition is given as 87%. Further, the results for the Arrhythmias times in the test on Rattus norvegicus [11], in the test with Rattus norvegicus [12] and in the test on Rattus norvegicus [13] were 413.2, 39.4 and 238, respectively. Also, the minimal effective dose in the test filed under Rattus norvegicus [14] was 100 mg/kg. In addition, the Delta heart rate with Rattus norvegicus [15] is on record as -10 beats min-1; with Rattus norvegicus [16], -55 beats min-1. Further, the results for the Delta blood pressure in the test with Rattus norvegicus [17] and in the test with Rattus norvegicus [18] were -10 mmHg and -35.3 mmHg, respectively. Also, the Efficacy in the test with Rattus norvegicus [19] was above 0.1 mg/kg; in the test on Rattus norvegicus [20], 10 mg/kg. For the same compound, the inhibition in vivo at 10 mg/kg in the test on Rattus norvegicus [21] was found to be 20%. For the same compound, 100 mg/kg produced 92% inhibition in vivo in the test with Rattus norvegicus [22]. The inhibition in the test listed under Rattus norvegicus [3] was determined as 88%.
`CCCCCCCCCCCCC(=O)COC1=C(O)C(=O)OC1C(O)CO` (stereo not drawn): the Inhibition in the test listed under Cavia porcellus [23] is on record as 25%; in the test filed under Cavia porcellus [24], 30.2%; in the test filed under Cavia porcellus [25], 41.3%; in the test listed under Cavia porcellus [26], 12.9%; in the test listed under Cavia porcellus [27] it was 14.6%; in the test listed under Cavia porcellus [28], 13%. Also, the Inhibition in the test filed under Rattus norvegicus [2] is recorded as 6.3%. The Arrhythmias times in the test with Rattus norvegicus [29] is on record as 85.4; with Rattus norvegicus [30] it was 185; in the test on Rattus norvegicus [11], 378.2; in the test with Rattus norvegicus [31], 313.3. Besides, the Delta heart rate is recorded as -8.3 beats min-1 in the test with Rattus norvegicus [32] and -35 beats min-1 in the test on Rattus norvegicus [33]. In addition, the values for the Efficacy with Rattus norvegicus [19] and in the test on Rattus norvegicus [20] were above 1 mg/kg and above 30 mg/kg, respectively. For the same compound, the values for the Delta blood pressure with Rattus norvegicus [34] and in the test on Rattus norvegicus [35] were -5 mmHg and -17.7 mmHg, respectively. For the same compound, the inhibition in the test listed under Rattus norvegicus [3] came out at 85%.

The Inhibition is the drop in the measured response relative to a control, in per cent. As usually defined, the inhibition is the share of the control response that was lost under treatment. One may read the inhibition in vivo as the change of the read-out against control, counted positive when it falls.
